Experimental data as given in ChEMBL document CHEMBL3244375, “Hypolipidemic arylthioalkanoic acids” (J Med Chem, 1977).

Assays:
Rattus norvegicus [1] = experiment: Hypolipidemic activity in Sprague-Dawley rat assessed as reduction in serum cholesterol level at 0.25 % compound administered in diet for 14 days relative to control; type: functional; set-up: scale not given: the % may be the effect or the level left
How it was run: (§1)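 Test compound mixed into feed, given ad libitum to rats for 14 days; controls received feed alone. Rats then weighed and killed by decapitation; blood collected and serum cholesterol and triglycerides measured by previously described methods. Data reported as mg% serum with SD per group, % change versus control; significance by Student's t test. Dose-response groups of eight rats.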

Rattus norvegicus [2] = experiment: Hypolipidemic activity in Sprague-Dawley rat assessed as reduction in serum cholesterol level at 0.125 % compound administered in diet for 14 days relative to control; type: functional; set-up: scale not given: the % may be the effect or the level left; how it was run: as §1
Rattus norvegicus [3] = experiment: Hypolipidemic activity in Sprague-Dawley rat assessed as reduction in serum triglyceride level at 0.25 % compound administered in diet for 14 days relative to control; type: functional; set-up: scale not given: the % may be the effect or the level left; how it was run: as §1
Rattus norvegicus [4] = experiment: Hypolipidemic activity in Sprague-Dawley rat assessed as reduction in serum triglyceride level at 0.125 % compound administered in diet for 14 days relative to control; type: functional; set-up: scale not given: the % may be the effect or the level left; how it was run: as §1
Rattus norvegicus [5] = experiment: Toxicity in Sprague-Dawley rat assessed as increase in liver weight at 0.25 % compound administered in diet for 14 days relative to control; type: organism-based; settings: in vivo, po, 336 h
How it was run: (§2)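 Rats fed compound-containing diet ad libitum for 14 days alongside feed-only controls, eight rats per group in the dose-response study. At sacrifice by decapitation, liver removed and weighed. Change from controls scored semi-quantitatively, each + or − sign representing about a 10% change.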

Rattus norvegicus [6] = experiment: Toxicity in Sprague-Dawley rat assessed as increase in liver weight at 0.125 % compound administered in diet for 14 days relative to control; type: organism-based; settings: in vivo, po, 336 h; how it was run: as §2
[7] = Retardation factor of the compound by thin layer chromatography; type: physicochemical
Rattus norvegicus [8] = experiment: Hypolipidemic activity in Sprague-Dawley rat assessed as reduction in serum cholesterol level at 0.03 % compound administered in diet for 14 days relative to control; type: functional; set-up: scale not given: the % may be the effect or the level left; how it was run: as §1
[9] = Toxicity in mouse; type: organism-based; settings: in vivo
[10] = Toxicity in rat; type: organism-based; settings: in vivo
Rattus norvegicus [11] = experiment: Hypolipidemic activity in Sprague-Dawley rat assessed as reduction in serum cholesterol level at 0.06 % compound administered in diet for 14 days relative to control; type: functional; set-up: scale not given: the % may be the effect or the level left; how it was run: as §1
Rattus norvegicus [12] = experiment: Hypolipidemic activity in Sprague-Dawley rat assessed as reduction in serum triglyceride level at 0.03 % compound administered in diet for 14 days relative to control; type: functional; set-up: scale not given: the % may be the effect or the level left; how it was run: as §1
Rattus norvegicus [13] = experiment: Hypolipidemic activity in Sprague-Dawley rat assessed as reduction in serum triglyceride level at 0.06 % compound administered in diet for 14 days relative to control; type: functional; set-up: scale not given: the % may be the effect or the level left; how it was run: as §1
Rattus norvegicus [14] = experiment: Toxicity in Sprague-Dawley rat assessed as mortality at 0.125 % compound administered in diet for 14 days relative to control; type: organism-based; settings: in vivo, po, 336 h
How it was run: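 Compound mixed into rat feed and given ad libitum for 14 days; control groups received feed alone. At the end of the period, animals were weighed and killed by decapitation, blood was collected, and the liver was removed and weighed.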

Row | SMILES | Activity (Rattus norvegicus [1]) | Activity (Rattus norvegicus [2]) | Activity (Rattus norvegicus [3]) | Activity (Rattus norvegicus [4]) | Activity (Rattus norvegicus [6]) | also measured
1 | CCOC(=O)C(CC)Sc1cc(C(C)(C)C)c(O)c(C(C)(C)C)c1 (configuration not stated) | -5% | 13% | -55% | -43% |  | Activity (Rattus norvegicus [5]): 10%
2 | CCCCC(C(=O)OCC)c1cc(C(C)(C)C)c(O)c(C(C)(C)C)c1 (configuration not stated) |  | -2% |  | -10% |  | 
3 | CCCCCC(C)(Sc1cc(C(C)(C)C)c(O)c(C(C)(C)C)c1)C(=O)O (configuration not stated) |  | -10% |  | -60% | 10% | 
4 | CCCCC(Oc1cc(C(C)(C)C)c(O)c(C(C)(C)C)c1)C(=O)OCC (configuration not stated) |  | -13% |  | -28% | 10% | 
5 | CCCCC(Sc1ccc(Br)c(C)c1)C(=O)O (configuration not stated) |  | -17% |  | -49% | 20% | deltaRm [7]: 0.51
6 | CC(C)(Sc1cc(C(C)(C)C)c(O)c(C(C)(C)C)c1)C(=O)O | -21% |  | -66% |  |  | Activity (Rattus norvegicus [5]): 40%
7 | CCCCCCC(C)(Sc1cc(C(C)(C)C)c(O)c(C(C)(C)C)c1)C(=O)O (configuration not stated) |  | 17% |  | -73% | 10% | 
8 | CCCC(C)(Sc1cc(C(C)(C)C)c(O)c(C(C)(C)C)c1)C(=O)O (configuration not stated) |  | 12% |  | -55% | 30% | 
9 | CC(C)(C)c1cc(SCC(=O)O)cc(C(C)(C)C)c1O | -16% |  |  |  |  | 
10 | CCCCC(Sc1ccc(Cl)cc1)C(=O)O (configuration not stated) |  | -16% |  | -41% | 0% | deltaRm [7]: 0.25
11 | CCOC(=O)C(C)(C)Sc1cc(C(C)(C)C)c(O)c(C(C)(C)C)c1 | -23% |  | -60% |  |  | Activity (Rattus norvegicus [5]): 20%
12 | CC(C)(Sc1cc(C(C)(C)C)cc(C(C)(C)C)c1)C(=O)O |  | -31% |  | -63% | 30% | 
13 | CC(C)(C)c1cc(OCC(=O)O)cc(C(C)(C)C)c1O |  | 13% |  | -50% |  | 
14 | CCCCC(Sc1cc(C(C)(C)C)c(O)c(C(C)(C)C)c1)C(=O)O (racemic) | -30% | -32% | -69% | -66% | 10% | Activity (Rattus norvegicus [5]): 20%; Activity (Rattus norvegicus [8]): -21%; LD50 [9]: 5000 mg/kg; LD50 [10]: 7200 mg/kg; deltaRm [7]: 0.96; Activity (Rattus norvegicus [11]): -28%; Activity (Rattus norvegicus [12]): -35%; Activity (Rattus norvegicus [13]): -61%
15 | CCCCC(Sc1ccc(C)cc1)C(=O)O (configuration not stated) |  | -11% |  | -23% | 0% | deltaRm [7]: 0.23
16 | CCCCC(Sc1cc(C2CCCC2)c(O)c(C2CCCC2)c1)C(=O)O (configuration not stated) |  | -11% |  | -16% | Non-toxic | deltaRm [7]: 0.94
17 | CCCCCC(Sc1cc(C(C)(C)C)c(O)c(C(C)(C)C)c1)C(=O)O (configuration not stated) | -24% |  | -53% |  |  | Activity (Rattus norvegicus [5]): 10%
18 | CCCCCC(C)(Sc1cc(C(C)(C)C)cc(C(C)(C)C)c1)C(=O)O (configuration not stated) |  | -27% |  | -73% | 20% | 
19 | CCCCC(Sc1cc(C2CCCCC2)c(O)c(C2CCCCC2)c1)C(=O)O (configuration not stated) |  | -3% |  | 5% | Non-toxic | deltaRm [7]: 1.1

Row | SMILES | Activity (Rattus norvegicus [1]) | Activity (Rattus norvegicus [2]) | Activity (Rattus norvegicus [3]) | Activity (Rattus norvegicus [4]) | Activity (Rattus norvegicus [6]) | also measured
20 | CCOC(=O)C(C)(C)Oc1ccc(Cl)cc1 [CLOFIBRATE] | -28% |  | -50% |  |  | Activity (Rattus norvegicus [5]): 20%
21 | CCCC(C)(Sc1cc(C(C)(C)C)cc(C(C)(C)C)c1)C(=O)O (configuration not stated) |  | -29% |  | -80% | 40% | 
22 | CCCC(Sc1cc(C(C)(C)C)c(O)c(C(C)(C)C)c1)C(=O)O (configuration not stated) |  | -3% |  | -72% | 30% | 
23 | CCCCC(Sc1cc(C(C)(C)C)cc(C(C)(C)C)c1)C(=O)O (configuration not stated) | -20% | -23% | -41% | -58% | 20% | deltaRm [7]: 1.18
24 | CCCCCCC(C)(Sc1cc(C(C)(C)C)cc(C(C)(C)C)c1)C(=O)O (configuration not stated) |  | -38% |  | -68% | 30% | 
25 | CCCCC(C)(Sc1cc(C(C)(C)C)c(O)c(C(C)(C)C)c1)C(=O)O (configuration not stated) |  | 8% |  | -66% | 20% | 
26 | CC(Oc1cc(C(C)(C)C)c(O)c(C(C)(C)C)c1)C(=O)O (configuration not stated) |  |  |  |  |  | Activity (Rattus norvegicus [14]): Toxic
27 | CC(C)(Sc1cc(C(C)(C)C)c(O)c(C(C)(C)C)c1)Sc1cc(C(C)(C)C)c(O)c(C(C)(C)C)c1 [PROBUCOL] | 38% |  | -33% |  |  | Activity (Rattus norvegicus [5]): 0%
28 | CCCC(Sc1cc(C(C)(C)C)c(O)c(C(C)(C)C)c1)C(=O)OCC (configuration not stated) | 0% |  | -54% |  |  | Activity (Rattus norvegicus [5]): 0%
29 | CCCCC(Sc1ccc(OC)cc1)C(=O)O (configuration not stated) |  | -12% |  | -45% | 0% | deltaRm [7]: 0.08
30 | CCC(Sc1cc(C(C)(C)C)c(O)c(C(C)(C)C)c1)C(=O)O (configuration not stated) | -37% |  | -74% |  |  | Activity (Rattus norvegicus [5]): 40%
31 | CCCCC(Sc1ccccc1)C(=O)O (configuration not stated) |  | -16% |  | -37% | 0% | deltaRm [7]: 0
32 | CCCCC(C(=O)O)S(=O)(=O)c1cc(C(C)(C)C)c(O)c(C(C)(C)C)c1 (configuration not stated) | -17% | -14% | -44% | -36% | 20% | 
33 | CC(Sc1cc(C(C)(C)C)c(O)c(C(C)(C)C)c1)C(=O)O (configuration not stated) | -32% |  | -78% |  |  | Activity (Rattus norvegicus [5]): 30%
34 | CCCCC(C(=O)O)c1cc(C(C)(C)C)c(O)c(C(C)(C)C)c1 (configuration not stated) |  | -20% |  | -24% |  | 
35 | CCC(Oc1cc(C(C)(C)C)c(O)c(C(C)(C)C)c1)C(=O)O (configuration not stated) |  | 6% |  | 38% |  | 
36 | CCCCC(Oc1cc(C(C)(C)C)c(O)c(C(C)(C)C)c1)C(=O)O (configuration not stated) |  | -7% |  | -38% | 20% | 
37 | CCC(C)(Sc1cc(C(C)(C)C)c(O)c(C(C)(C)C)c1)C(=O)O (configuration not stated) | -32% |  | -80% |  |  | Activity (Rattus norvegicus [5]): 40%
